Assay results as given in the M2OR odorant receptor database.

How the values were obtained:
Settings in all cases: stereoisomer not certain
O51V1 L36F N51T G96W = test system: O51V1 L36F N51T G96W
Summary of the method: (§1)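 Values were gathered from published papers (main text and supplementary material), with extra details requested from the original authors when needed, and checked for typos and inconsistencies. Each receptor–molecule pair is called responsive (active) if the original authors judged the measured signal statistically different from baseline, and non-responsive (inactive) otherwise. Assay methods varied by source, often transient mammalian cell-line luciferase assays. Recorded details include cell line, G-protein, co-transfected protein and tags.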

O52A1 = test system: O52A1
Summary of the method: as §1

O52B6 V288I = test system: O52B6 V288I
Summary of the method: as §1

O52E2 R264C = test system: O52E2 R264C
Summary of the method: as §1

O52E4 = test system: O52E4
Summary of the method: as §1

O52E5 = test system: O52E5
Summary of the method: as §1

O52E8 = test system: O52E8
Summary of the method: as §1

O52H1 A89T H130R C242R = test system: O52H1 A89T H130R C242R
Summary of the method: as §1

O52H1 H130R C242R = test system: O52H1 H130R C242R
Summary of the method: as §1

O52H1 = test system: O52H1
Summary of the method: as §1

O52I2 I74L = test system: O52I2 I74L
Summary of the method: as §1

O52J3 T77A V128I Q141L = test system: O52J3 T77A V128I Q141L
Summary of the method: as §1

O52K1 A119T A149T = test system: O52K1 A119T A149T
Summary of the method: as §1

O52K1 Q52R = test system: O52K1 Q52R
Summary of the method: as §1

O52L1 = test system: O52L1
Summary of the method: as §1

O52M1 S305R = test system: O52M1 S305R
Summary of the method: as §1

O52N1 R167C F247I = test system: O52N1 R167C F247I
Summary of the method: as §1

O52N2 S249A H264R = test system: O52N2 S249A H264R
Summary of the method: as §1

O52W1 H239R L254Q = test system: O52W1 H239R L254Q
Summary of the method: as §1

O56A3 = test system: O56A3
Summary of the method: as §1

Measured: odorant receptor agonist call

Sequence of O52E8 (as listed by the source): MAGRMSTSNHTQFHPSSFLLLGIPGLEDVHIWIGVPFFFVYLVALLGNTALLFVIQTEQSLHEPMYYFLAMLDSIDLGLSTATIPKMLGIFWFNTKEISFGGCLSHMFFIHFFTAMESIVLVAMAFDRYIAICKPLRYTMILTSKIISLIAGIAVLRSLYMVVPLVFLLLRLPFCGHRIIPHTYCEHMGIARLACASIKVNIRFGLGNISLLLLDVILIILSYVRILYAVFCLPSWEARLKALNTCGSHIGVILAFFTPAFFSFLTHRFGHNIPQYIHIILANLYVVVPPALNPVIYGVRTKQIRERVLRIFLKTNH
Sequence of O52H1 (as listed by the source): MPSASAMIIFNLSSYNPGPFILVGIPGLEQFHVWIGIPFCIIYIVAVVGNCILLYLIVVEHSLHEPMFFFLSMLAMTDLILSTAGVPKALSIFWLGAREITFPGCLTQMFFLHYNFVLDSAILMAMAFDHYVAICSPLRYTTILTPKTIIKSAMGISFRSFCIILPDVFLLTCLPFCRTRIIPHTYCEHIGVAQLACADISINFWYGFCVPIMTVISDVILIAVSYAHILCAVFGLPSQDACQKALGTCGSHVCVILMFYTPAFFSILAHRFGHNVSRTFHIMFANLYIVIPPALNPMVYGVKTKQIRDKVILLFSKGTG
Sequence of O52A1 (as listed by the source): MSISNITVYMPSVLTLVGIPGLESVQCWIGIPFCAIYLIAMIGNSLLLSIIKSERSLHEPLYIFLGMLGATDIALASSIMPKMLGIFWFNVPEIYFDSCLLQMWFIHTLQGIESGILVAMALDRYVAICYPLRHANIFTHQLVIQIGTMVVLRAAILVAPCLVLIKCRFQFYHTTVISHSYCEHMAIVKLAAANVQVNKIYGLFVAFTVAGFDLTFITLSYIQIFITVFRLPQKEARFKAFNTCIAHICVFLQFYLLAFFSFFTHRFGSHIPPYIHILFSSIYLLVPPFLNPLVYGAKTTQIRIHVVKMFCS
Sequence of O52M1 S305R (as listed by the source, stated change not applied): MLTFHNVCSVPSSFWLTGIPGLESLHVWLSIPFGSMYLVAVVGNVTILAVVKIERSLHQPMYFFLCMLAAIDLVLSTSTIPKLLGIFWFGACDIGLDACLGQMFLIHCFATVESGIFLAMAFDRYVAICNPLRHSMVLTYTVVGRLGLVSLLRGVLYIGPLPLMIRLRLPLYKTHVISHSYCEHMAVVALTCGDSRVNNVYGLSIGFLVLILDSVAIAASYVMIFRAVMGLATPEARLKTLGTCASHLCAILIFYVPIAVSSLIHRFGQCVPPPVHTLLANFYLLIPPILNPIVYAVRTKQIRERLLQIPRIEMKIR
Sequence of O52E5 (as listed by the source): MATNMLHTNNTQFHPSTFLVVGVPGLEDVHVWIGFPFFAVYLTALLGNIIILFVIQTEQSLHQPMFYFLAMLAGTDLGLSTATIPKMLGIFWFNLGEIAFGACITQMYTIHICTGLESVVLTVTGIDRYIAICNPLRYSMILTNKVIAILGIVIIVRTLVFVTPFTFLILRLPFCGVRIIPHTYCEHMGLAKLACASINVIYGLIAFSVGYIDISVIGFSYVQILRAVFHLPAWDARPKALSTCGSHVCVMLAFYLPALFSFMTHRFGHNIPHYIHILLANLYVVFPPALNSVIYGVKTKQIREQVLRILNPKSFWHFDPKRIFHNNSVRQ
Sequence of O52B6 V288I (as listed by the source, stated change not applied): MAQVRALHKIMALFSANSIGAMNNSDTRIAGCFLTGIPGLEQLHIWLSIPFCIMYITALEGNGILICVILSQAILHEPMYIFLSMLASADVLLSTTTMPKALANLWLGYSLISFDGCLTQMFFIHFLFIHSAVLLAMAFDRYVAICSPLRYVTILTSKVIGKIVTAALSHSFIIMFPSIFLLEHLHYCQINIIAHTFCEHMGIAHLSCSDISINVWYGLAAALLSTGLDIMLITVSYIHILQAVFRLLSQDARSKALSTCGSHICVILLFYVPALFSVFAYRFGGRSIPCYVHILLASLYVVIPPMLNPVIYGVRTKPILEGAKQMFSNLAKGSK
Sequence of O52L1 (as listed by the source): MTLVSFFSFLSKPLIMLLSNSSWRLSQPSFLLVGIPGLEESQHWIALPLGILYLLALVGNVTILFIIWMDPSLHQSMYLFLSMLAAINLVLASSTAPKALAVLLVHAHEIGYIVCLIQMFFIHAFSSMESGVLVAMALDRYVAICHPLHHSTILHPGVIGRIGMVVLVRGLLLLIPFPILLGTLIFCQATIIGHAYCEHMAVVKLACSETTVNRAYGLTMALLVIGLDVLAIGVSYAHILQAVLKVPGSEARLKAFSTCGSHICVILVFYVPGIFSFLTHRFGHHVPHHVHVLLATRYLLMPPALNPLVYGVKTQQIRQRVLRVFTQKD
Sequence of O52K1 Q52R (as listed by the source, stated change not applied): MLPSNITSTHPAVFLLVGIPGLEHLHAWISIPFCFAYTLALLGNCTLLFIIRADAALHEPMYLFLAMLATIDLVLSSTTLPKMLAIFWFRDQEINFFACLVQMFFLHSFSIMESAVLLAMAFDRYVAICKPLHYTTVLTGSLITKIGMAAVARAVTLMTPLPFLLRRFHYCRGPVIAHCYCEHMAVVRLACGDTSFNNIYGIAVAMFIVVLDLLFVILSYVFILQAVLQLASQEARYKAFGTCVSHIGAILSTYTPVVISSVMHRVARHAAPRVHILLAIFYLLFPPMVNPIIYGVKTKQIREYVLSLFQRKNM
Sequence of O52E4 (as listed by the source): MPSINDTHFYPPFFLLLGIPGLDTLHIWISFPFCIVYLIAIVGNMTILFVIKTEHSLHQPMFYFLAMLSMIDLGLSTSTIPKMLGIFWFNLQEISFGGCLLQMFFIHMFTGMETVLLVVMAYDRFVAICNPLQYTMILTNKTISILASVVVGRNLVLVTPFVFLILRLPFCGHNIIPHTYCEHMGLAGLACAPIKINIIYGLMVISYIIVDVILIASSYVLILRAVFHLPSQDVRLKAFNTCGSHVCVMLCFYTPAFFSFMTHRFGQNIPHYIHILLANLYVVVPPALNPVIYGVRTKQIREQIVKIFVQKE
Sequence of O52I2 I74L (as listed by the source, stated change not applied): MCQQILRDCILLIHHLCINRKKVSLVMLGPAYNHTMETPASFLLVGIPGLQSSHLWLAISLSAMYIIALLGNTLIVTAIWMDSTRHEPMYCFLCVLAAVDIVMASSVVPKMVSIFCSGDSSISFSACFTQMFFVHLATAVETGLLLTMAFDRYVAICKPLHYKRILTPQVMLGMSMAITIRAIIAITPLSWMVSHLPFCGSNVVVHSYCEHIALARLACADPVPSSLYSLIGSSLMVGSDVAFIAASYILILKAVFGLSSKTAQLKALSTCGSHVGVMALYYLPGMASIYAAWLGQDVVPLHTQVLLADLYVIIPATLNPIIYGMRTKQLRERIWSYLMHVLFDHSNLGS
Sequence of O52E2 R264C (as listed by the source, stated change not applied): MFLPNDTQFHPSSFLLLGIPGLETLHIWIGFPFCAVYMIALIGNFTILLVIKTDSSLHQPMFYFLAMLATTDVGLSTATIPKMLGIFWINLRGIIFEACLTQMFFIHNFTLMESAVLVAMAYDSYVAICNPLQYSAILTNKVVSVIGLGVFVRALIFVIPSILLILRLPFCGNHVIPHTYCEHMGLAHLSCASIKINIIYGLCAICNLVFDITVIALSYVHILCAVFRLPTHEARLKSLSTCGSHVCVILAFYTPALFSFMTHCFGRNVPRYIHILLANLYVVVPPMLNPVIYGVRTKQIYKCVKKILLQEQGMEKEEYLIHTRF
Sequence of O56A3 (as listed by the source): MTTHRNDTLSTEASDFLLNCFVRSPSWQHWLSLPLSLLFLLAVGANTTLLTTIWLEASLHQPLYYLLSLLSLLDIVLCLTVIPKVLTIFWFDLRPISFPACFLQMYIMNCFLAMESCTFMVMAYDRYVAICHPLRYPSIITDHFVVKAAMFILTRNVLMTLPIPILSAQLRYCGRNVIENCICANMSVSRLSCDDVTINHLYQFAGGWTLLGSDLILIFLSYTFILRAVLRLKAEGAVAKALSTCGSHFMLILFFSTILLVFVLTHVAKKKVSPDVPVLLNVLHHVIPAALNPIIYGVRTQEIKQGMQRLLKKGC

C=CCOC(=O)Cc1ccccc1
inactive: all assays above

Cc1c([N+](=O)[O-])c(C)c([N+](=O)[O-])c(C(C)(C)C)c1[N+](=O)[O-]
inactive: O52E8 | O52H1
